# High-throughput results deposited in PubChem BioAssay by Broad Institute.
# Shown is part of a subset that was picked to be rich in hits.
# IDH1 mut inh: inhibitors of IDH1 R132H reductase, primary screen, biochemical, plate reader, single point | AID 624101, 2012 | diaphorase/resazurin fluorescence, 60 min | inhibition, % at 10 µM | Isocitrate dehydrogenase [NADP] cytoplasmic (Homo sapiens), O75874 | hit rate 0.18% among 70,000; in the data active = inhibition above about 34%;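 note: 0% = DMSO and 100% = no enzyme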
# Target sequence (O75874 whole entry R132H): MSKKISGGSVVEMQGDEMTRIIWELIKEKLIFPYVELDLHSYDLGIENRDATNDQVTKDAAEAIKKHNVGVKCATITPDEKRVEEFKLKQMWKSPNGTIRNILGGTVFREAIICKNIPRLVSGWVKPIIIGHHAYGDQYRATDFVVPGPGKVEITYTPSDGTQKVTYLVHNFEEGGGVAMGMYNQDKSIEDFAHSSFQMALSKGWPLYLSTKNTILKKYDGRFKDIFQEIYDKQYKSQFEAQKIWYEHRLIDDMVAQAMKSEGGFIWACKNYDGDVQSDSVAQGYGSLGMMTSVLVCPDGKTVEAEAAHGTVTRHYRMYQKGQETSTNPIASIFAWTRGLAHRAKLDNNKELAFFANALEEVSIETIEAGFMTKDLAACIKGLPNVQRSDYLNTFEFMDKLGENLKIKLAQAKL
# GASC1 inh: inhibitors of GASC-1 (KDM4C) histone demethylase, primary screen, biochemical, single concentration HTS; Lysine-specific demethylase 4C (Homo sapiens), Q9H3R0; GST-KDM4C 2-372, H3K9me3 peptide, LANCE TR-FRET; inhibition, % at 12.5 µM; hit rate 0.15% among 96,000; AID 720574, 2013;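 active = mean replicate inhibition above about 25%, with at least 55% of replicates also reaching it, limit read from the data, passing the limit was not always enough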
#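 Test system – GST-tagged GASC-1 (JMJD2C) catalytic fragment, aa 2-372 · Medium – HEPES buffer, pH 7.5, plus ascorbate · Reagent – H3K9me3 peptide with Fe(II)/2OG · Compound – one test concentration per compound · Timing – 30 min reaction, 60 min detection, RT · Technique – TR-FRET with Eu antibody and ULight streptavidin, EDTA stop · Read-out basis – inhibition from TR-FRET ratio decrease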
# Starred values were filed as active, the others as inactive; . = not tested or not shown.
SMILES,IDH1 mut inh,GASC1 inh
COc1ccc(-c2ccc3n(c2=O)C[C@@H]2[C@@H](CO)[C@H](C(=O)N(C)C)N(CC4CC4)[C@H]32)cc1,.,27.7*
Cc1noc(C)c1NC(=O)N(C)C[C@@H]1Oc2cc(C#CCN(C)C)ccc2S(=O)(=O)N([C@H](C)CO)C[C@H]1C,43.6*,52.0*
COCC#Cc1ccc2c(c1)O[C@H](CN(C)Cc1cccnc1)[C@@H](C)CN([C@@H](C)CO)S2(=O)=O,6.5,0.4
CCCC#Cc1ccc2c(c1)O[C@@H](CN(C)Cc1cccnc1)[C@@H](C)CN([C@@H](C)CO)S2(=O)=O,52.5*,1.2
C[C@@H]1CN([C@H](C)CO)C(=O)Cc2cc(NC(=O)NC3CCCCC3)ccc2O[C@@H]1CN(C)Cc1ccncc1,8.6,.
CC(C)CC#Cc1ccc2c(c1)O[C@H](CN(C)C(=O)c1cccnc1)[C@@H](C)CN([C@@H](C)CO)S2(=O)=O,0.5,2.8
C[C@H](O)C#Cc1ccc2c(c1)O[C@H](CN(C)Cc1cncnc1)[C@@H](C)CN([C@@H](C)CO)S2(=O)=O,-1.8,7.2
COc1ccc(C(Nc2ccccn2)c2cc(Cl)c3cccnc3c2O)cc1[N+](=O)[O-] (stereo unspecified),-0.1,.
COC(CCc1ccc(O)c(O)c1)CC(=O)CCc1ccc(O)c(O)c1 (stereo unspecified),51.9*,.
COc1ccc(CN(C)C[C@H]2Oc3ccc(NC(=O)C4CC4)cc3CC(=O)N([C@@H](C)CO)C[C@@H]2C)cc1,1.6,0.1
Cc1noc(C)c1NC(=O)N(C)C[C@H]1Oc2cc(C#CCN(C)C)ccc2S(=O)(=O)N([C@H](C)CO)C[C@@H]1C,0.3,0.7
CC1=C(C(=O)c2ccccc2)C(NC(=O)c2ccncc2)(C(F)(F)F)C(=O)N1Cc1ccccc1 (stereo unspecified),8.2,.
CCCCC[C@H](O)CC(=O)CCc1ccc(O)c(OC)c1,-2.7,.
CSC(=O)OCC1=C[C@H](O)[C@@H]2C(C(=O)O)=CO[C@@H](OC3OC(CO)C(O)C(O)C3O)[C@H]12 (stereo partly specified),-0.1,.
CC(C)CC#Cc1ccc2c(c1)O[C@@H](CN(C)C(=O)c1cccnc1)[C@@H](C)CN([C@@H](C)CO)S2(=O)=O,38.6*,47.1*
O=C(CCc1ccc(O)cc1)CC(O)CCc1ccc(O)c(O)c1 (stereo unspecified),54.1*,.
Cc1nc(CSc2ncnc3sc4c(c23)CCCCC4)cs1,-0.1,.
C[C@@H]1CN([C@@H](C)CO)C(=O)Cc2cc(NC(=O)NC3CCCCC3)ccc2O[C@H]1CN(C)Cc1ccncc1,46.6*,-0.4
Cc1ccc(C(=O)C2C(=O)C(=O)N(CCN(C)C)C23C(=O)N(C)c2ccccc23)cc1 (stereo unspecified),1.4,.
CCC(=O)N(C)C[C@@H]1Oc2cc(C#Cc3ccccc3)ccc2S(=O)(=O)N([C@H](C)CO)C[C@@H]1C,0.4,-2.1
COc1ccc(-c2ccc3n(c2=O)C[C@@H]2[C@@H](CO)[C@H](C(=O)N(C)C)N(CC4CCCC4)[C@H]32)cc1,.,8.9
COc1ccc(CN(C)C[C@@H]2Oc3ccc(NC(=O)C4CCCCC4)cc3CC(=O)N([C@@H](C)CO)C[C@H]2C)cc1,106.1*,84.7*
C[C@@H](O)C#Cc1ccc2c(c1)O[C@@H](CN(C)Cc1cncnc1)[C@@H](C)CN([C@@H](C)CO)S2(=O)=O,34.4*,36.4*
CCC(C)[C@@H](CO[C@@H](Cc1ccccc1)C(=O)N[C@@H](CCS(C)(=O)=O)C(=O)OC(C)C)NC[C@@H](N)CS (stereo partly specified),59.6*,.
O=C(CCCCC(=O)N/N=C/c1c(O)ccc2ccccc12)NO,0.2,.
SMILES,IDH1 mut inh,GASC1 inh
CC(C)C[C@H](NC(=O)[C@@H](O)[C@H](N)Cc1ccccc1)C(=O)O,0.2,.
CC(CN1CCCCC1)NC(=O)c1cc(-c2ccccn2)nc2ccc(Br)cc12 (stereo unspecified),-0.2,.
COC(=O)c1ccc(CSc2nnc(-c3cccc(Br)c3)o2)o1,-0.1,.
CCCC#Cc1ccc2c(c1)O[C@H](CN(C)Cc1cccnc1)[C@H](C)CN([C@H](C)CO)S2(=O)=O,5.9,1.1
COc1ccc(OC)c(NC(=O)C(=O)NCc2ccco2)c1,-0.2,.
CCC(=O)N(C)C[C@@H]1Oc2cc(C#Cc3ccccc3)ccc2S(=O)(=O)N([C@@H](C)CO)C[C@@H]1C,11.2,33.9*
Cc1c(NC(=O)CCCC(=O)O)cccc1C(=O)O,-0.1,.
COCC#Cc1ccc2c(c1)O[C@@H](CN(C)Cc1cccnc1)[C@@H](C)CN([C@@H](C)CO)S2(=O)=O,65.1*,44.4*
CCCCCCC[C@@H](O)CC(=O)CCc1ccc(O)c(OC)c1,-0.5,.
